Measurements published in ChEMBL document CHEMBL1255523, “Optimization of N-benzyl-benzoxazol-2-ones as receptor antagonists of macrophage migration inhibitory factor (MIF)” (Bioorg Med Chem Lett, 2010).
The source made the active and inactive calls. No cut-off for these calls is given here.

What was measured:
[1] = target: T1, Macrophage migration inhibitory factor (Homo sapiens) (UniProt P14174); test: Inhibition of human recombinant MIF tautomerase at up to 0.1 uM
T1 sequence (whole entry): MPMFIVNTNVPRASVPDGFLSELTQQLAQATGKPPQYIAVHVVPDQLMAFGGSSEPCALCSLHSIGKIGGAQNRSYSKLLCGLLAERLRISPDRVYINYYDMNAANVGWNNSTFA

[2] = target: T2, MIF/CD74 (Macrophage migration inhibitory factor and HLA-DR antigens-associated invariant chain) (Homo sapiens, UniProt P04233+P14174); test: (§1) Inhibition of human recombinant biotinylated MIF/CD74 interaction after 30 mins; type: protein assay
T2 sequence (P14174 whole entry): T1 sequence (whole entry)
T2 sequence (P04233 whole entry): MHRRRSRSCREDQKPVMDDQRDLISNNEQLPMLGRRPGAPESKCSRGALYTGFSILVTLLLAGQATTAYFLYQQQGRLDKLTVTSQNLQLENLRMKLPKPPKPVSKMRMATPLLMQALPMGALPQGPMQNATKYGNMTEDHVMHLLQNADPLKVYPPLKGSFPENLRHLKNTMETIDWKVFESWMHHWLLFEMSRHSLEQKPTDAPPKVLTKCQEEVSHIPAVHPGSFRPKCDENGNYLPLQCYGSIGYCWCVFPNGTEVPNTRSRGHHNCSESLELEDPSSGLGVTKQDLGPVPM
Summary of the method: (§2)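 Bound MIF was detected with streptavidin-alkaline phosphatase and p-nitrophenylphosphate substrate. Compounds were tested over 500- to 5000-fold concentration ranges.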

[3] = target: T3, MIF/CD74 (Macrophage migration inhibitory factor and HLA-DR antigens-associated invariant chain) (Homo sapiens) (UniProt P14174+P04233); test: Inhibition of human recombinant biotinylated MIF/CD74 interaction at up to 10 uM after 30 mins; type: protein assay; summary of the method: as §2
[4] = target: T4, Macrophage migration inhibitory factor (Homo sapiens, UniProt P14174); test: Inhibition of human recombinant MIF tautomerase
T4 sequence (P14174 whole entry): T1 sequence (whole entry)

[5] = target: T3, MIF/CD74 (Macrophage migration inhibitory factor and HLA-DR antigens-associated invariant chain) (Homo sapiens); test: Inhibition of human recombinant biotinylated MIF/CD74 interaction at 30 uM by mass spectrometry analysis; type: protein assay
[6] = target: T1, Macrophage migration inhibitory factor (Homo sapiens); test: Inhibition of human recombinant MIF tautomerase at 30 uM by mass spectrometry analysis
[7] = target: T1, Macrophage migration inhibitory factor (Homo sapiens); test: Inhibition of MIF-dependent ERK1/2 phosphorylation in rheumatoid arthritis patient synovial fibroblasts assessed as phosphorylated ERK1/2 level at 300 nM after 30 mins
[8] = target: T1, Macrophage migration inhibitory factor (Homo sapiens); test: Inhibition of MIF-dependent ERK1/2 phosphorylation in rheumatoid arthritis patient synovial fibroblasts assessed as total ERK1/2 level at 300 nM after 30 mins
[9] = target: T5, MIF/CD74 (Macrophage migration inhibitory factor and HLA-DR antigens-associated invariant chain) (Homo sapiens, UniProt P14174+P04233); test: as §1; type: protein assay; summary of the method: as §2
T5 sequence (P14174 whole entry): T1 sequence (whole entry)
T5 sequence (P04233 whole entry): T2 sequence (P04233 whole entry)

SMILES | inhibition [1] [%] | inhibition [3] [%] | further results
CCOc1cc(O)cc(Cn2c(=O)oc3ccc(C)cc32)c1 | 30 | 35 | 
O=c1oc2ccc(CO)cc2n1Cc1cccc(O)c1 |  |  | IC50 [4]: Not Active; IC50 [2]: 30 µM
Ic1cc(-c2ccccc2)ncn1 |  |  | inhibition [5]: 50%; inhibition [6]: 90%
COc1cccc(Cn2c(=O)oc3ccc(C)cc32)c1OC | 32 |  | IC50 [2]: 7 µM
COc1cc(O)cc(Cn2c(=O)oc3ccc(C)cc32)c1 | 12 | 22 | 
Cc1ccc2oc(=O)n(Cc3cccc(F)c3)c2c1 |  |  | IC50 [4]: Not Active
Cc1ccc2oc(=O)n(Cc3ccc(O)cc3)c2c1 |  |  | IC50 [4]: Not Active
O=c1oc2ccc(O)cc2n1Cc1ccccc1 |  |  | IC50 [4]: Not Active
CCOc1ccccc1Cn1c(=O)oc2ccc(C)cc21 | 21 | 45 | 
COc1ccc(Cn2c(=O)oc3ccc(C)cc32)cc1 |  |  | IC50 [4]: Not Active
COc1cc(Cn2c(=O)oc3ccc(C)cc32)cc(OC)c1 | 17 | 11 | 
Cc1cc2oc(=O)n(Cc3cccc(O)c3)c2cc1C | 33 | 32 | 
O=c1oc2ccccc2n1Cc1ccccc1 |  | 18 | IC50 ([4]; read-out: IC50): 21 µM
COc1cccc(Cn2c(=O)oc3ccc(F)cc32)c1 |  |  | IC50 [4]: Not Active
O=c1oc2cc(F)ccc2n1Cc1cccc(O)c1 |  |  | IC50 [4]: Not Active; IC50 [9]: Not Active
COc1cccc(Cn2c(=O)oc3cc(C)c(C)cc32)c1 | 25 |  | IC50 [2]: 0.115 µM
O=c1oc2cc(O)ccc2n1Cc1ccccc1 | 28 | 22 | 
COc1ccccc1Cn1c(=O)oc2ccc(O)cc21 |  | 27 | IC50 ([4]; read-out: IC50): 30 µM
COc1cccc(Cn2c(=O)oc3ccc(O)cc32)c1OC |  |  | IC50 ([4]; read-out: IC50): 2.1 µM; IC50 [2]: 300 µM

Second part, led by results:

inhibition [1] [%] | inhibition [3] [%] | SMILES | further results
41 |  | COc1cccc(Cn2c(=O)oc3ccc(OC)cc32)c1 | IC50 [2]: 200 µM
 | 25 | Cc1ccc2c(c1)oc(=O)n2Cc1ccccc1 | 
25 | 36 | O=c1oc2ccc(O)cc2n1Cc1cccc(O)c1 | 
13 | 15 | CCc1ccc2oc(=O)n(Cc3cccc(OC)c3)c2c1 | 
31 | 27 | Cc1ccc2oc(=O)n(Cc3cccc(N)c3)c2c1 | 
35 | 15 | COc1cccc(Cn2c(=O)oc3cc(F)ccc32)c1 | 
32 | 18 | O=c1oc2ccc(F)cc2n1Cc1cccc(O)c1 | 
10 |  | COc1ccc2oc(=O)n(Cc3cccc(O)c3)c2c1 | IC50 [2]: 0.08 µM
 | 40 | Cc1ccc2oc(=O)n(Cc3cccc(O)c3)c2c1 | inhibition [7]: Active; inhibition [8]: Active; inhibition [5]: 50%; inhibition [6]: 50%
 | 10 | Cc1ccc2c(c1)oc(=O)n2Cc1cccc(O)c1 | IC50 ([4]; read-out: IC50): 0.0075 µM
 | 19 | CCc1ccc2oc(=O)n(Cc3cccc(O)c3)c2c1 | IC50 ([4]; read-out: IC50): 2.5 µM
16 | 24 | COc1cccc(Cn2c(=O)oc3cc(C)ccc32)c1 | 
 | 42 | COc1cccc(Cn2c(=O)oc3ccc(C)cc32)c1 | 
44 | 27 | COc1cccc(Cn2c(=O)oc3ccc(CO)cc32)c1 | 
20 | 30 | CCOc1cccc(Cn2c(=O)oc3ccc(C)cc32)c1 | 
